Results as given in EPA's CvTdb concentration-time database.

How the values were obtained:
Rat [1] = assay: concentration in plasma after dosing; conditions: dosed: Pyridine, 5 mg/kg, iv, Male, F344
Rat [2] = assay: concentration in plasma after dosing; conditions: 40 h; dosed: Pyridine; 100 mg/kg; oral; Male; F344
Rat [3] = assay: concentration in plasma after dosing; conditions: dosed: Pyridine, 5 mg/kg, oral, Male, F344
human = assay: concentration in blood after dosing; negative times count back from the end of exposure; conditions: dosed: trichloroethylene, 100 ppm, inhalation, duration: 4 hr, person
Method in brief: (§1)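 Data points giving concentration or amount against time came from published in vivo toxicokinetic studies and from two structured collections. PubMed searching, classifier screening and manual review located the studies. Most points were digitised from plot screenshots using WebPlotDigitizer, the rest were copied from tables, and all keep their reported units.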

Rat [4] = assay: concentration in plasma after dosing; conditions: dosed: 2-Hydroxy-4-methoxybenzophenone, 100 mg/kg, oral, Female, F344
Rat [5] = assay: concentration in plasma after dosing; conditions: dosed: 2-Hydroxy-4-methoxybenzophenone, 100 mg/kg, oral, Female, F344; remark: listed apart in the source
Rat [6] = assay: concentration in plasma after dosing; conditions: dosed: 2-Hydroxy-4-methoxybenzophenone, 250 mg/kg, oral, Male, F344
Rat [7] = assay: concentration in plasma after dosing; conditions: dosed: 2-Hydroxy-4-methoxybenzophenone, 500 mg/kg, oral, Female, F344
Mouse [8] = assay: concentration in plasma after dosing; conditions: 2 h; dosed: 2-Hydroxy-4-methoxybenzophenone; 500 mg/kg; oral; Male; B6C3F1
Mouse [9] = assay: concentration in plasma after dosing; conditions: 2 h; dosed: 2-Hydroxy-4-methoxybenzophenone; 250 mg/kg; oral; Male; B6C3F1
Rat [10] = assay: concentration in brain after dosing; conditions: 0.5 h; dosed: alpha-Thujone; 25 mg/kg; oral; Male; Harlan Sprague Dawley
Rat [11] = assay: concentration in plasma after dosing; conditions: 1.5 h; dosed: alpha-Thujone; 50 mg/kg; oral; Female; Harlan Sprague Dawley
Rat [12] = assay: concentration in plasma after dosing; conditions: 0.5 h; dosed: alpha-Thujone; 50 mg/kg; oral; Male; Harlan Sprague Dawley
Rat [13] = assay: concentration in brain after dosing; conditions: 5 min; dosed: alpha-Thujone; 25 mg/kg; oral; Male; Harlan Sprague Dawley
Rat [14] = assay: concentration in plasma after dosing; conditions: 6 h; dosed: alpha-Thujone; 50 mg/kg; oral; Female; Harlan Sprague Dawley
Rat [15] = assay: concentration in brain after dosing; conditions: 0.5 h; dosed: alpha-Thujone; 50 mg/kg; oral; Female; Harlan Sprague Dawley
Rat [16] = assay: concentration in brain after dosing; conditions: 6 h; dosed: alpha-Thujone; 50 mg/kg; oral; Female; Harlan Sprague Dawley
Rat [17] = assay: concentration in kidney after dosing; conditions: 6 h; dosed: Perfluorohexane-1-sulphonic acid – potassium salt; 16 mg/kg; oral; Female; F344
Rat [18] = assay: concentration in kidney after dosing; conditions: 24 h; dosed: Perfluorohexane-1-sulphonic acid – potassium salt; 16 mg/kg; oral; Female; F344
Rat [19] = assay: concentration in brain after dosing; conditions: 48 h; dosed: Perfluorohexane-1-sulphonic acid – potassium salt; 16 mg/kg; oral; Female; Harlan Sprague Dawley
Rat [20] = assay: concentration in plasma after dosing; conditions: dosed: Perfluorohexane-1-sulphonic acid – potassium salt, 4 mg/kg, oral, Male, F344
Rat [21] = assay: concentration in kidney after dosing; conditions: 1200 h; dosed: Perfluorohexane-1-sulphonic acid – potassium salt; 16 mg/kg; oral; Male; Harlan Sprague Dawley
Rat [22] = assay: concentration in brain after dosing; conditions: 24 h; dosed: Perfluorohexane-1-sulphonic acid – potassium salt; 16 mg/kg; oral; Female; F344
Rat [23] = assay: concentration in brain after dosing; conditions: 6 h; dosed: Perfluorohexane-1-sulphonic acid – potassium salt; 16 mg/kg; oral; Female; F344
Rat [24] = assay: concentration in kidney after dosing; conditions: 12 h; dosed: Perfluorohexane-1-sulphonic acid – potassium salt; 16 mg/kg; oral; Female; Harlan Sprague Dawley
Hamster = assay: concentration in plasma after dosing; conditions: dosed: 2,4-Dichlorophenoxyacetic acid, 8.0 mg/kg, iv, Male, Syrian Golden
Method in brief: as §1

Rat [25] = assay: concentration in plasma after dosing; conditions: dosed: Methyleugenol, 37 mg/kg, oral, Male, F344/N
Rat [26] = assay: concentration in plasma after dosing; conditions: dosed: Methyleugenol, 37 mg/kg, oral, Male, F344/N; remark: listed apart in the source
Rat [27] = assay: concentration in plasma after dosing; conditions: 3 h; dosed: Primidone; 130 mg/kg; oral; Female; F344
Rat [28] = assay: concentration in plasma after dosing; conditions: 0.5 h; dosed: Primidone; 130 mg/kg; oral; Male; Harlan Sprague Dawley
Rat [29] = assay: concentration in plasma after dosing; conditions: 1.5 h; dosed: Primidone; 130 mg/kg; oral; Female; F344
Rat [30] = assay: concentration in plasma after dosing; conditions: 0.25 h; dosed: Primidone; 30 mg/kg; oral; Male; F344

With `c1ccncc1` [Pyridine] the concentration in plasma (Rat [1]; 2 h) was 2.78 µg/mL, the concentration in plasma (Rat [1]; 14 h) was 0.089 µg/mL and the concentration in plasma (Rat [2]) was 18400 ng/mL. For the same compound, the concentration in plasma (Rat [3]; 0.5 h) was 3.09 µg/mL and the concentration in plasma (Rat [3]; 6 h) was 1 µg/mL.

`OCC(Cl)(Cl)Cl` [trichloroethanol (free)] showed a concentration in blood (human; 0.2798 h) of 3.06 µg/mL, a concentration in blood (human; 0.518 h) of 2.98 µg/mL and a concentration in blood (human; 1.034 h) of 2.89 µg/mL. The concentration in blood (human; 2.025 h) was 2.71 µg/mL, the concentration in blood (human; 4.029 h) was 2.29 µg/mL and the concentration in blood (human; 5.972 h) was 2.03 µg/mL. For the same compound, the concentration in blood (human; 7.955 h) was 1.69 µg/mL, the concentration in blood (human; 9.937 h) was 1.48 µg/mL and the concentration in blood (human; 11.96 h) was 1.27 µg/mL. The concentration in blood (human; 13.96 h) was 1.07 µg/mL, the concentration in blood (human; 15.94 h) was 1.01 µg/mL and the concentration in blood (human; 17.94 h) was 0.738 µg/mL. For the same compound, the concentration in blood (human; -58 s, during exposure) was 2.86 µg/mL, the concentration in blood (human; -0.9832 h, during exposure) was 2.28 µg/mL and the concentration in blood (human; -2.028 h, during exposure) was 1.48 µg/mL. It also gave a concentration in blood (human; -3.013 h, during exposure) of 0.632 µg/mL and a concentration in blood (human; -3.486 h, during exposure) of 0.22 µg/mL.

Compound `O=C(c1ccccc1)c1ccc(O)cc1O` [2,4-Dihydroxybenzophenone] has a concentration in plasma (Rat [4]; 0.5 h) of 0.255 µg/mL, a concentration in plasma (Rat [4]; 5 h) of 0.0466 µg/mL and a concentration in plasma (Rat [5]; 10 min) of 0.126 µg/mL. For the same compound, the concentration in plasma (Rat [5]; 3 h) was 0.059 µg/mL, the concentration in plasma (Rat [6]; 0.5 h) was 0.888 µg/mL and the concentration in plasma (Rat [6]; 10 h) was 0.0755 µg/mL. For the same compound, the concentration in plasma (Rat [7]; 0.5 h) was 0.669 µg/mL, the concentration in plasma (Rat [7]; 12 h) was 0.198 µg/mL and the concentration in plasma (Mouse [8]) was 0.318 µg/mL. For the same compound, the concentration in plasma (Mouse [9]) was 0.266 µg/mL.

Compound `CC(C)[C@]12CC(=O)[C@H](C)[C@H]1C2` [alpha-Thujone] has a concentration in brain (Rat [10]) of 883 ng/g, a concentration in plasma (Rat [11]) of 560 ng/mL and a concentration in plasma (Rat [12]) of 2180 ng/mL. The concentration in brain (Rat [13]) was 62.6 ng/g, the concentration in plasma (Rat [14]) was 192 ng/mL and the concentration in brain (Rat [15]) was 865 ng/g. The concentration in brain (Rat [16]) was 200 ng/g.

For `O=S(=O)([O-])C(F)(F)C(F)(F)C(F)(F)C(F)(F)C(F)(F)C(F)(F)F.[K+]` [Perfluorohexane-1-sulphonic acid – potassium salt], the concentration in kidney (Rat [17]) was 36400 ng/g, the concentration in kidney (Rat [18]) was 28100 ng/g and the concentration in brain (Rat [19]) was 496 ng/g. For the same compound, the concentration in plasma (Rat [20]; 1 h) was 18800 ng/mL, the concentration in plasma (Rat [20]; 12 h) was 32300 ng/mL and the concentration in plasma (Rat [20]; 864 h) was 6150 ng/mL. The concentration in kidney (Rat [21]) was 2640 ng/g, the concentration in brain (Rat [22]) was 1760 ng/g and the concentration in brain (Rat [23]) was 1520 ng/g. For the same compound, the concentration in kidney (Rat [24]) was 31200 ng/g.

In the case of `O=C(O)COc1ccc(Cl)cc1Cl` [2,4-Dichlorophenoxyacetic acid], the concentration in plasma (Hamster; 0.25 h) is reported as 13.5 µg/mL and the concentration in plasma (Hamster; 0.5 h) is reported as 7.69 µg/mL.

In the case of `C=CCc1ccc(OC)c(OC)c1` [Methyleugenol], the concentration in plasma (Rat [25]; 1.5 h) is reported as 0.148 µg/mL, the concentration in plasma (Rat [25]; 8 h) is reported as 0.00819 µg/mL and the concentration in plasma (Rat [26]; 2 min) is reported as 8.3 ng/mL. It also gave a concentration in plasma (Rat [26]; 4 h) of 11.2 ng/mL.

In the case of `CCC1(c2ccccc2)C(=O)NCNC1=O` [Primidone], the concentration in plasma (Rat [27]) is reported as 50.4 µg/mL, the concentration in plasma (Rat [28]) is reported as 47 µg/mL and the concentration in plasma (Rat [29]) is reported as 68.1 µg/mL. The concentration in plasma (Rat [30]) was 7.8 µg/mL.
